Consider 17 compounds from ChEMBL document CHEMBL3875221, “New N- and O-arylpiperazinylalkyl pyrimidines and 2-methylquinazolines derivatives as 5-HT7 and 5-HT1A receptor ligands: Synthesis, structure-activity relationships, and molecular modeling studies” (Bioorg Med Chem, 2017).

pKi: −log10 of the molar value.

In test [1] the target is T1, 5-hydroxytryptamine receptor 7 (Homo sapiens, UniProt P34969). Nature of the test: Displacement of [3H]-5-HT from recombinant human 5-HT7A receptor expressed in CHOK1 cell membranes after 40 mins by liquid scintillation counting method. On the set-up: species or system CHO-K1. The method in brief:
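Membranes (15 µg protein/sample) in 50 mM Tris-HCl pH 7.4 with 4 mM MgCl2, incubated 40 min at 27 °C with [3H]-5-HT (5 nM final). Nonspecific binding with 10 µM serotonin. Stopped by vacuum filtration on PEI-soaked GF/C filters, ice-cold Tris washes.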

Test [2] concerns the target T2, 5-hydroxytryptamine receptor 1A (Homo sapiens, UniProt P08908).
T2 sequence (P08908 whole entry): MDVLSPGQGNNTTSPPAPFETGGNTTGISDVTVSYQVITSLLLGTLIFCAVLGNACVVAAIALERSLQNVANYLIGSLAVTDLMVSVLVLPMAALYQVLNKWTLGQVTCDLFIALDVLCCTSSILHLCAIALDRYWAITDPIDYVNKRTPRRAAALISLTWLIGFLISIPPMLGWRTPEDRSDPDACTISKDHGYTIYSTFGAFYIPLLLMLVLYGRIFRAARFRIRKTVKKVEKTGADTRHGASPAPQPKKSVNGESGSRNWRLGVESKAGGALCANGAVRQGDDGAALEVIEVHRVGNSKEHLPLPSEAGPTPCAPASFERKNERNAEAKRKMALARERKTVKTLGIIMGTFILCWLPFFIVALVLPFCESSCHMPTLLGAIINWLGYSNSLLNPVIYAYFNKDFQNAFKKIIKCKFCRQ
Nature of the test: Displacement of [3H]-8-OH-DPAT from recombinant human 5-HT1A receptor expressed in CHOK1 cell membranes after 1 hr by liquid scintillation counting method. On the set-up: species or system CHO-K1.

Test [3] deals with T1, 5-hydroxytryptamine receptor 7. Nature of the test: Antagonist activity at recombinant human 5-HT7 receptor expressed in HEK293 cells assessed as inhibition of 5-CT-induced increase in cAMP level at 10^-6M after 30 mins by TR-FRET assay relative to control. The format is functional, cell-based. The method in brief: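 Stably transfected HEK293 cells in stimulation buffer (HBSS, 5 mM HEPES, 0.5 mM IBMX, 0.1% BSA) exposed to 10 nM 5-CT with test ligand for 30 min at room temperature. Lysis with Eu-cAMP/ULight-anti-cAMP, 1 h, then TR-FRET readout of cAMP.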

Test [4] has as its target T3, 5-hydroxytryptamine receptor 1A (Homo sapiens) (UniProt P08908).
T3 sequence (whole entry): T2 sequence (P08908 whole entry)
Nature of the test: Antagonist activity at recombinant human 5-HT1A receptor expressed in HEK293 cells assessed as inhibition of 8-OH-DPAT-induced decrease in cAMP level at 10^-6M after 30 mins in presence of forskolin by TR-FRET assay relative to control. Type of test: functional, cell-based. The method in brief: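 Stable HEK293 cells grown in DMEM with 10% dialysed FBS and G418, resuspended in HBSS/HEPES buffer with 0.5 mM IBMX and 0.1% BSA. Stimulated with 1 µM forskolin plus 1 µM (R)-(+)-8-OH-DPAT alongside test ligand, 30 min at room temperature. cAMP by LANCE Ultra TR-FRET after lysis, 1 h.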

T1 sequence (P34969 whole entry): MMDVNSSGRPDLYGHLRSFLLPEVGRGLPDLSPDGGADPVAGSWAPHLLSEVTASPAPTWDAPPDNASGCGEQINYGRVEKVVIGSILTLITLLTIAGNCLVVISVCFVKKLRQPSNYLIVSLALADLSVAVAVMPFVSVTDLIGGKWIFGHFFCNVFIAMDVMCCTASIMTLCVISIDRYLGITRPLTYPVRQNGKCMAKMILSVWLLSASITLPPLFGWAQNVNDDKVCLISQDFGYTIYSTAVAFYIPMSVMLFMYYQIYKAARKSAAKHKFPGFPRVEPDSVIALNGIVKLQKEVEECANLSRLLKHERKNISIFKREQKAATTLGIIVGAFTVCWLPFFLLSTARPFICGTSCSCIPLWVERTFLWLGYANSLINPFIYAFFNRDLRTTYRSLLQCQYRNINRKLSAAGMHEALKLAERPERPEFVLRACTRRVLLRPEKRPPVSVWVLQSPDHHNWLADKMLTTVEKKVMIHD

In the case of `c1ccc(-c2cc(OCCCCCN3CCN(c4ccccc4)CC3)ncn2)cc1`, the pKi was 6.84 in test [1] and 7.47 in test [2].
As to `CC1CCN(CC[C@H]2CCCN2S(=O)(=O)c2cccc(O)c2)CC1`, in test [3], the inhibition turned out to be 97%.
Regarding `Cc1nc(OCCCCCN2CCN(c3ccc(Cl)cc3)CC2)c2ccccc2n1`, the values for the pKi in test [1] and in test [2] were 6.74 and 7.28, respectively.
For the compound `c1ccc(CN2CCN(CCCCCOc3cc(-c4ccccc4)ncn3)CC2)cc1`, the pKi was 6.00 in test [1] and 5.99 in test [2].
For the compound `O=c1cc(-c2ccccc2)ncn1CCCCCN1CCN(c2ccccc2)CC1`, the results for the pKi in test [1] and in test [2] were 6.21 and 6.95, respectively.
As for `Clc1ccc(N2CCN(CCCCCOc3cc(-c4ccccc4)ncn3)CC2)cc1`, the pKi is 5.86 in test [1] and 7.04 in test [2].
With `Cc1nc2ccccc2c(=O)n1CCCCCN1CCN(c2ccc(Cl)cc2)CC1`, the pKi is 6.49 in test [1] and 7.00 in test [2].
In the same order, the values of `Cc1nc(OCCCCCN2CCN(c3ccccc3)CC2)c2ccccc2n1` are 6.56 and 7.61.
`CCOc1ccccc1N1CCN(CCCCCOc2cc(-c3ccccc3)ncn2)CC1`: the inhibition in test [3] was found to be 5.5%; in test [4] it was 6%. The pKi is 7.63 in test [1] and 8.16 in test [2].
As for `Cc1nc2ccccc2c(=O)n1CCCCCN1CCN(c2ccccc2)CC1`, the pKi in test [1] was 7.27; in test [2] it was 7.73.
For `CCOc1ccccc1N1CCN(CCCCCn2c(C)nc3ccccc3c2=O)CC1`, the inhibition is 19.5% in test [3] and 18% in test [4]. The results for the pKi in test [1] and in test [2] were 8.07 and 8.52, respectively.
As for `CCOc1ccccc1N1CCN(CCCCCn2cnc(-c3ccccc3)cc2=O)CC1`, the pKi was 7.35 in test [1] and 7.59 in test [2].
For `O=c1cc(-c2ccccc2)ncn1CCCCCN1CCN(Cc2ccccc2)CC1`, in that order: 5.88 and 6.11.
For the compound `O=c1cc(-c2ccccc2)ncn1CCCCCN1CCN(c2cccc(Cl)c2)CC1`, the results for the negative-log Ki (pKi) in test [1] and in test [2] were 7.02 and 7.75, respectively.
For `Cc1nc2ccccc2c(=O)n1CCCCCN1CCN(c2cccc(Cl)c2)CC1`, in that order: 7.45 and 8.09.
For `O=c1cc(-c2ccccc2)ncn1CCCCCN1CCN(c2ccc(Cl)cc2)CC1`, the pKi in test [1] was 5.88; in test [2], 6.78.
For `Clc1cccc(N2CCN(CCCCCOc3cc(-c4ccccc4)ncn3)CC2)c1`, the negative logarithm of the Ki (pKi) is 7.35 in test [1] and 7.76 in test [2].
